Experimental findings from ChEMBL document CHEMBL4513216, “Probing the Open Global Health Chemical Diversity Library for Multistage-Active Starting Points for Next-Generation Antimalarials” (ACS Infect Dis, 2020) are described below.

The data set is described as follows: Toxicity liver stage against HepG2, at 10uM. The class given is cell-based. Also noted: test concentration 10 uM, cell line HepG2-A16-CD81EGFP. The note with it: human, HepG2-A16-CD81EGFP cells; read-out: INHIBITION
A digest of the protocol:
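Uninfected HepG2-A16-CD81EGFP cells, 3 × 10^3 per well, 1536-well, plated on prespotted compound at 10 μM final, parasite-free screening media added to match infected plates; puromycin 10 μM positive, DMSO 0.5% negative; run in parallel with 48 h PbLuc assay at 37 °C, 5% CO2; viability by CellTiter-Glo luminescence, normalized to controls.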
As for `CCn1c(C2CCN(C(=O)CCc3cc(Cl)no3)CC2)nn(C)c1=O`, the cytotoxicity at 10 µM is -7.09%.
Under `CC(C)CSCCCNC(=O)C1CCC1` stands -4.47%; under `Cn1ccc2c(-c3ccc(NCCO)nn3)ccnc21`, -5.56%.
Turning to `CN(C)S(=O)(=O)c1ccc2c(c1)N(Cc1nccn1C)CC2`, the cytotoxicity at 10 µM was -3.42%.
Regarding `O=C(NCCn1ccnc1)C1(c2ccc3c(c2)OCCO3)CCCC1`, the cytotoxicity at 10 µM is -4.38%.
The result for `CCOc1cccc(CNC(=O)c2cnn(CC)c2C(F)(F)F)c1` reads 11.7%; that for `CC(C)c1nnc2n1CCN(C(C)c1nnc(-c3cccs3)o1)C2` (stereo not given), 7.8%.
Under `CS(=O)(=O)NCCN1CCCC1c1ccc(Cl)cc1` (stereo not given) stands 3.6%; under `O=C(c1nc(Cc2c[nH]c3ccccc23)no1)N1CCOCC1`, 11.1%.
Under `COc1cccc(-n2cc(-c3ccnc(N[C@H](CO)C(C)C)n3)cn2)c1` stands -2.04%; under `CS(=O)(=O)N[C@@H]1CN(C(=O)c2cc3ccccc3s2)C[C@H]1O`, -0.378%.
On to `CN(C)C(=O)NC[C@H]1OC[C@@H]2CCN(Cc3ccoc3)C[C@@H]21`, for which the cytotoxicity at 10 µM is 2.82%.
The result for `CC(C)c1noc(C2CC(=O)N(CCN(C)C)C2)n1` (stereo not given) reads -8.25%.
`c1cc(OCc2ccc3c(c2)OCO3)ccc1CNC1CC1`: the cytotoxicity at 10 µM was 4.7%.
The result for `CS(=O)(=O)NCc1cc(-c2cc(F)cc(F)c2)nc(N2CC[C@H](O)C2)n1` reads -9.58%.
The result for `Cc1nc(C)n(CC2CN(Cc3cccc(OC(C)C)c3)CCO2)n1` (stereo not given) reads -5.44%.
The result for `Cc1csc(CNC(=O)N2CCCC(c3nncn3C)C2)n1` (stereo not given) reads -18.3%.
Turning to `Cc1n[nH]c2nc(-c3cc(Br)ccc3O)cc(C(=O)O)c12`, the cytotoxicity at 10 µM stood at 0.0962%.
Under `CC(C)CN1C(=O)C2(CCCC2)NC1c1cn(C)c(=O)n(C)c1=O` (stereo not given) stands 2.8%.
The result for `Cc1cccnc1N1CC2(CCN(Cc3cnn(C)c3)C2)C1` reads -5.99%; that for `OCCN1CCCCC1c1cc[nH]n1` (stereo not given), -1.71%; that for `COc1cc(C(=O)NS(=O)(=O)c2cccc(C#N)c2)cc(OC)c1Br`, -9.67%.
The result for `Cc1cnc(C)c(N2C[C@H]3OC(=O)N(C4CCCC4)[C@H]3C2)n1` reads 12.5%.
Consider `CC(=O)N1CCCN(C2CCCCc3ccccc32)CC1` (stereo not given), for which the cytotoxicity at 10 µM is -48.6%.
Under `Cc1ccccc1CNC(=O)N1CC[C@@H]2CN(C)S(=O)(=O)[C@@H]2CC1` stands -0.39%; under `CC(C)c1n[nH]c(C2CN(Cc3ccno3)CCO2)n1` (stereo not given), 5.49%.
Take `COc1ccc(C(=O)c2cnc(C(C)C)n2C)cc1`: the cytotoxicity at 10 µM came out at 15.5%.
Under `COCc1cc(CNC(=O)c2c(O)cccc2O)n[nH]1` stands -6.93%; under `Cc1nc[nH]c1-c1nccn1CCN1CCOC1=O`, -5.58%.
In the case of `COCCN(Cc1cccc(C#N)c1)Cc1nc(C)no1`, the cytotoxicity at 10 µM was found to be 1.18%.
The result for `Cc1csc(CNC(=O)N(C)Cc2cnn(C)c2)n1` reads -1.57%; that for `COc1cc(O)ccc1CN1CCN(C2CCc3ccccc3C2)CC1` (stereo not given), -1.33%; that for `Cc1nnc(NC(=O)NCCN(C(=O)OC(C)(C)C)C2CC2)s1`, 5.53%.
Under `c1cc(CN2C[C@@H]3OCCN(CC4CC4)[C@@H]3C2)n[nH]1` stands -109%.
Under `COc1ccc2c3c1CN(C(C)=O)CC3=CC(C)(C)CO2` stands 10.1%; under `Cc1ccccc1C(NC(=O)NCC1(CO)CC1)C1CC1` (stereo not given), -7.16%; under `N#Cc1cccnc1N1CCCN(CC(=O)N2CCNC(=O)C2)CC1`, 4.07%.
Regarding `Cc1nc(N2CCCC2)nc2c1CCN(C(=O)N(C)C)CC2`, the cytotoxicity at 10 µM worked out at 7.05%.
The result for `CCn1cnnc1CNC(=O)N(C)Cc1ccc(F)c(F)c1` reads -11.4%; that for `Cc1ccc(C(=O)N2C[C@@H]3CCN(C(C)C)C[C@@H]3C2)cn1`, -6.54%.
The result for `CN(C)c1nc(N2CCCC2)nc2c1CCN(C(=O)c1ccco1)CC2` reads 14.4%; that for `CCC(C)N1CCc2c(C(=O)N(C)Cc3ccccn3)nn(C)c2C1` (stereo not given), -2.78%.
The result for `CC(=O)N(Cc1noc(C)n1)C1CCN(Cc2ccc(C#N)cc2)C1` (stereo not given) reads -3.66%; that for `COCCNC(=O)C1CC(=O)N(c2n[nH]c3cccc(F)c23)C1` (stereo not given), 3.23%.
For the compound `Cc1nnc(C(C)NCC2(c3ccc(Cl)cc3)CCOCC2)o1` (stereo not given), the cytotoxicity at 10 µM was -1.47%.
The result for `O=C1[C@H]2CN(CC3CCOCC3)C[C@H]2CN1c1ccsc1` reads 8.52%; that for `N#Cc1ccccc1CN1C[C@H]2CC[C@@H](C1)N(Cc1cscn1)C2=O`, -8.42%.
The result for `CNC(=O)C(C)(C)N1CCC[C@H]1C(=O)NCCN1CCCC1` reads -2.3%; that for `CN(C)S(=O)(=O)c1ccc(=O)n(CC2CCCO2)c1` (stereo not given), -3.54%; that for `COCCN1CCC12CCN(C(=O)c1ccc3[nH]ccc3c1)C2` (stereo not given), -82.6%.
As to `Cn1ncc2c(=O)[nH]c(CN(Cc3ccco3)C3CC3)nc21`, the cytotoxicity at 10 µM is -9.8%.
Under `Cc1nc2c(c(C)c1CC(=O)NCc1ccco1)c(=O)[nH]n2C` stands -42.5%; under `C[C@]1(O)CCN(Cc2ncccc2F)C[C@@H]1Oc1ccccc1`, -21.4%; under `Cc1noc(C)c1CC(=O)NCCN1CCN(S(C)(=O)=O)CC1`, -5.87%.
Under `CC(C)CC(c1nc(-c2cnn(C)c2)no1)N1CCCCC1=O` (stereo not given) stands -42%; under `CN(Cc1cccnc1)[C@@H]1CN(c2ncc(F)cn2)[C@@H]2CCCO[C@H]12`, 0.559%; under `O=C(NC1CCCNC1=O)c1ccc2nc(-c3ccc(F)cc3)cn2c1` (stereo not given), 8.8%.
On to `CC(C)(C)CC(=O)NCCCn1cncn1`, for which the cytotoxicity at 10 µM was -4.34%.
The result for `CNc1cc(CNC(=O)c2ccnc(OC)c2)nc(-c2ccncc2)n1` reads -7.08%.
The result for `Nc1ncncc1-c1noc([C@@H]2CCCN2CCCc2ccccc2)n1` reads 1.58%; that for `Cc1cc(C)nc(Nc2cccc(C3CCCN(C(C)C)C3)n2)n1` (stereo not given), -19.4%; that for `O=C(CN(Cc1cccs1)C1CCS(=O)(=O)C1)NC1CCCCC1` (stereo not given), -7.53%.
Under `CC(=O)c1ccc(N2CCC(CO)(CCOc3ccccc3)CC2)nc1` stands 28.1%; under `Cc1cccc(CN2CCC(c3csc4nccn34)CC2)n1`, 1.54%.
On to `O=C(c1cnccn1)N1CCCC2(CCN(Cc3ccsc3)CC2)C1`, for which the cytotoxicity at 10 µM came to 1.55%.
For `Cc1ccc(S(=O)(=O)N2CCC(Oc3ccccn3)CC2)c(C)c1`, the cytotoxicity at 10 µM is 26.3%.
Take `O=C(c1ccc(F)c(F)c1)N1C[C@H]2CNC[C@H]2C1`: the cytotoxicity at 10 µM worked out at 5.82%.
Under `O=C(c1ccoc1)N(Cc1cccnc1)C1CC1` stands -13.2%; under `Cc1cc(C(=O)N2CC[C@H]3C[C@H](c4ccncn4)O[C@@H]3C2)no1`, -78%; under `Cc1noc(C)c1CN1CC2(CCN(C(=O)c3cc[nH]n3)C2)CC1=O` (stereo not given), 12.2%.
Under `COc1cccc(C(=O)N2CCCC(CNS(C)(=O)=O)C2)c1` (stereo not given) stands -17.9%; under `Cn1cccc1C(=O)N1CCN2C[C@H](Oc3cccnc3)C[C@H]2C1`, 3.58%.
Under `Cc1ccc2cc(C(=O)N3CCS(=O)(=O)CC3)[nH]c2c1` stands -56.3%.
On to `Cc1cnc(NC(=O)c2cccc(CN(C)Cc3snnc3C)c2)s1`, for which the cytotoxicity at 10 µM was 16.3%.
Under `COCC(=O)Nc1ccc(-c2noc([C@@H]3CCCN3C)n2)cn1` stands 6.65%; under `CN(Cc1ccsc1)C(=O)Nc1cccc(N2CCOC2=O)c1`, -12.9%.
Under `COc1ccc(CN(Cc2nc(C)no2)C2CCCCC2)cc1OC` stands -0.0185%.
Consider `Cc1cc2ccccc2n1CCC(=O)N1CCC[C@H]1C(N)=O`, for which the cytotoxicity at 10 µM is -0.338%.
The result for `CC(=O)N1CCN(C(=O)NCCc2ccc(Cl)s2)CC1` reads -11.6%.
Under `CNC(=O)NC(C)c1nc(-c2ccc(Br)cc2)no1` (stereo not given) stands 7.71%.
Under `Cc1nn(CC(=O)N2CCN(c3cnccn3)CC2)c(C)c1Cl` stands 7.76%.
In the case of `Cc1ccc2c(c1)C(=O)NCC1(CCN(Cc3ccccc3)CC1)O2`, the cytotoxicity at 10 µM was -26.9%.
Under `CC1(C)CNC(=O)c2nc(CCCN3CCCC3)[nH]c2C1` stands -12.4%; under `COc1ccccc1CC(=O)N1CC[C@@]2(CCCO2)[C@@H](OC)C1`, 11.7%.
`Cc1cc(C(=O)N2CC[C@@H]3CN(S(C)(=O)=O)CCO[C@@H]3C2)c(C)o1`: the cytotoxicity at 10 µM came to 3.52%.
Under `CC(=O)N1CCC(NC(=O)CN2CCCc3c(F)ccc(C)c32)CC1` stands -7.68%; under `Cc1nccn1CC1CCCN1CCCc1nc(-c2cccs2)no1` (stereo not given), -1.84%; under `Cc1nn2c(=O)/c(=C\c3cccs3)sc2nc1=O`, 7.19%.
The result for `O=C(c1cnccn1)N1CCCC(Cc2cncc3ccccc23)C1` (stereo not given) reads -31.4%; that for `COc1cc(C(C)=O)ccc1SCC(=O)Nc1cc(C)n[nH]1`, 9.83%; that for `CCC(O)(CNCc1ccncc1)c1ccc(Br)cc1` (stereo not given), -8.64%.
The result for `COc1nn(C)c2c1CCCN(C(=O)c1ccc(C)c(F)c1)C2` reads 8.21%.
As for `CCS(=O)(=O)N1CC[C@@H]2[C@H]1CCC(=O)N2CCOC`, the cytotoxicity at 10 µM was -104%.
Under `Cc1ccc(CN2CCCC(c3nn(C)c4nccnc34)C2)s1` (stereo not given) stands -10.6%; under `CN(C)c1nccc(C2CN(S(C)(=O)=O)C2)n1`, 6.95%.
